Reference: ChEMBL document CHEMBL4715736, “Identification of anticancer agents based on the thieno[2,3-b]pyridine and 1H-pyrazole molecular scaffolds” (2016)

How the values were obtained:
Type in all cases: functional
SK-OV-3 = assay: Growth inhibition of human SK-OV-3 cells assessed as cell growth at 10 uM incubated for 48 hrs by sulforhodamine B assay relative to control; conditions: read-out: Activity
Outline: (§1)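 Run by the NCI Developmental Therapeutics Program as part of its 60-line human tumour panel. Each compound tested at a single 10 µM dose. Growth expressed as % relative to untreated control cells (100%).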

SK-MEL-28 = assay: Growth inhibition of human SK-MEL-28 cells assessed as cell growth at 10 uM incubated for 48 hrs by sulforhodamine B assay relative to control; conditions: read-out: Activity; outline: as §1
COLO 205 = assay: Growth inhibition of human COLO 205 cells assessed as cell growth at 10 uM incubated for 48 hrs by sulforhodamine B assay relative to control; conditions: read-out: Activity
Outline: (§2)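 NCI Developmental Therapeutics Program NCI60 panel. Compounds that were active in the 10 µM one-dose screen went on to dose–response testing. Growth at each concentration is expressed relative to untreated control (100%). GI50 (concentration giving 50% of maximal inhibition of proliferation) and TGI (concentration giving total growth inhibition) were derived from the curves.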

SF-268 = assay: Growth inhibition of human SF-268 cells assessed as cell growth at 10 uM incubated for 48 hrs by sulforhodamine B assay relative to control; conditions: read-out: Activity; outline: as §1
NCI-H460 = assay: Growth inhibition of human NCI-H460 cells assessed as cell growth at 10 uM incubated for 48 hrs by sulforhodamine B assay relative to control; conditions: read-out: Activity
Outline: (§3)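 Submitted to the NCI Developmental Therapeutics Program for the NCI60 human tumour cell line panel. First screen at a single 10 µM concentration. Read-out is growth relative to untreated control cells set at 100%.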

SK-MEL-2 [1] = assay: Growth inhibition of human SK-MEL-2 cells assessed as cell growth at 10 uM incubated for 48 hrs by sulforhodamine B assay relative to control; conditions: read-out: Activity; outline: as §1
SNB-75 = assay: Growth inhibition of human SNB-75 cells assessed as cell growth at 10 uM incubated for 48 hrs by sulforhodamine B assay relative to control; conditions: read-out: Activity; outline: as §1
SK-MEL-2 [2] = assay: Growth inhibition of human SK-MEL-2 cells assessed as cell growth at 1 uM incubated for 48 hrs by sulforhodamine B assay relative to control; conditions: read-out: Activity
BT-549 = assay: Growth inhibition of human BT-549 cells assessed as cell growth at 10 uM incubated for 48 hrs by sulforhodamine B assay relative to control; conditions: read-out: Activity
Outline: (§4)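 NCI Developmental Therapeutics Program NCI60 human tumour cell line panel, one-dose primary screen with every compound at 10 µM. Growth is expressed as % of untreated control cells (100%).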

SR = assay: Growth inhibition of human SR cells assessed as cell growth at 10 uM incubated for 48 hrs by sulforhodamine B assay relative to control; conditions: read-out: Activity; outline: as §1
PC-3 = assay: Growth inhibition of human PC-3 cells assessed as cell growth at 10 uM incubated for 48 hrs by sulforhodamine B assay relative to control; conditions: read-out: Activity; outline: as §1
SW-620 = assay: Growth inhibition of human SW-620 cells assessed as cell growth at 10 uM incubated for 48 hrs by sulforhodamine B assay relative to control; conditions: read-out: Activity; outline: as §1
CAKI-1 = assay: Growth inhibition of human CAKI-1 cells assessed as cell growth at 10 uM incubated for 48 hrs by sulforhodamine B assay relative to control; conditions: read-out: Activity; outline: as §2
NCI-H322M = assay: Growth inhibition of human NCI-H322M cells assessed as cell growth at 10 uM incubated for 48 hrs by sulforhodamine B assay relative to control; conditions: read-out: Activity; outline: as §3
TK-10 = assay: Growth inhibition of human TK-10 cells assessed as cell growth at 10 uM incubated for 48 hrs by sulforhodamine B assay relative to control; conditions: read-out: Activity; outline: as §1
K562 = assay: Growth inhibition of human K562 cells assessed as cell growth at 10 uM incubated for 48 hrs by sulforhodamine B assay relative to control; conditions: read-out: Activity; outline: as §3
DU-145 [3] = assay: Growth inhibition of human DU-145 cells incubated for 48 hrs by sulforhodamine B assay; conditions: for CC50: read-out: LC50 (the source's name); outline: as §2
A549 = assay: Growth inhibition of human A549/ATCC cells assessed as cell growth at 100 uM incubated for 48 hrs by sulforhodamine B assay relative to control; conditions: read-out: Activity; outline: as §2
NCI-H23 = assay: Growth inhibition of human NCI-H23 cells assessed as cell growth at 0.1 uM incubated for 48 hrs by sulforhodamine B assay relative to control; conditions: read-out: Activity
HT-29 [4] = assay: Growth inhibition of human HT-29 cells assessed as cell growth at 10 uM incubated for 48 hrs by sulforhodamine B assay relative to control; conditions: read-out: Activity; outline: as §3
HCT-116 = assay: Growth inhibition of human HCT-116 cells assessed as cell growth at 10 uM incubated for 48 hrs by sulforhodamine B assay relative to control; conditions: read-out: Activity; outline: as §3
ACHN = assay: Growth inhibition of human ACHN cells assessed as cell growth at 10 uM incubated for 48 hrs by sulforhodamine B assay relative to control; conditions: read-out: Activity; outline: as §4
RPMI-8226 = assay: Growth inhibition of human RPMI-8226 cells assessed as cell growth at 0.01 uM incubated for 48 hrs by sulforhodamine B assay relative to control; conditions: read-out: Activity
HCT-15 = assay: Growth inhibition of human HCT-15 cells assessed as cell growth at 10 uM incubated for 48 hrs by sulforhodamine B assay relative to control; conditions: read-out: Activity; outline: as §3
NCI-H226 = assay: Growth inhibition of human NCI-H226 cells assessed as cell growth at 10 uM incubated for 48 hrs by sulforhodamine B assay relative to control; conditions: read-out: Activity; outline: as §3
UACC-62 = assay: Growth inhibition of human UACC-62 cells assessed as cell growth at 1 uM incubated for 48 hrs by sulforhodamine B assay relative to control; conditions: read-out: Activity
DU-145 [5] = assay: Growth inhibition of human DU-145 cells assessed as cell growth at 100 uM incubated for 48 hrs by sulforhodamine B assay relative to control; conditions: read-out: Activity; outline: as §2
MCF7 = assay: Growth inhibition of human MCF7 cells assessed as cell growth at 10 uM incubated for 48 hrs by sulforhodamine B assay relative to control; conditions: read-out: Activity; outline: as §3
OVCAR-4 = assay: Growth inhibition of human OVCAR-4 cells assessed as cell growth at 10 uM incubated for 48 hrs by sulforhodamine B assay relative to control; conditions: read-out: Activity; outline: as §1
NCI/ADR-RES = assay: Growth inhibition of human NCI/ADR-RES cells assessed as cell growth at 10 uM incubated for 48 hrs by sulforhodamine B assay relative to control; conditions: read-out: Activity; outline: as §3
Hs-578T = assay: Growth inhibition of human Hs-578T cells assessed as cell growth at 10 uM incubated for 48 hrs by sulforhodamine B assay relative to control; conditions: read-out: Activity; outline: as §3
HT-29 [6] = assay: Growth inhibition of human HT-29 cells assessed as cell growth at 0.01 uM incubated for 48 hrs by sulforhodamine B assay relative to control; conditions: read-out: Activity
NCI-H522 = assay: Growth inhibition of human NCI-H522 cells assessed as cell growth at 10 uM incubated for 48 hrs by sulforhodamine B assay relative to control; conditions: read-out: Activity; outline: as §3
HOP-92 = assay: Growth inhibition of human HOP-92 cells assessed as cell growth at 1 uM incubated for 48 hrs by sulforhodamine B assay relative to control; conditions: read-out: Activity

Row | Structure (SMILES) | growth at 10 µM (SK-OV-3) [%] | growth at 10 µM (SK-MEL-28) [%] | growth at 10 µM (COLO 205) [%] | growth at 10 µM (SF-268) [%] | growth at 10 µM (NCI-H460) [%] | growth at 10 µM (SK-MEL-2 [1]) [%] | growth at 10 µM (SNB-75) [%] | growth at 1 µM (SK-MEL-2 [2]) [%] | growth at 10 µM (BT-549) [%] | growth at 10 µM (PC-3) [%] | growth at 10 µM (SW-620) [%] | growth at 10 µM (CAKI-1) [%] | growth at 10 µM (NCI-H322M) [%] | growth at 10 µM (TK-10) [%] | growth at 10 µM (K562) [%] | GI50 (DU-145 [3]) [µM] | TGI (DU-145 [3]) [µM] | CC50 (DU-145 [3]) [µM] | growth at 100 µM (A549) [%] | growth at 0.1 µM (NCI-H23) [%] | further results
1 | Nc1c(C(=O)Nc2ccccc2)sc2nc3c(cc12)CN(Cc1ccccc1)CC3 | 12 | 63 | 66 | 38 | 44 | 70 | -54 | 101 | 65 | 70 | 63 | 56 | 62 | 19 | 48 | 14.8 | > 100 | > 100 | 17 | 101 | growth at 10 µM (SR): 54%; growth at 10 µM (HT-29 [4]): 77%; growth at 10 µM (HCT-116): 51%; growth at 10 µM (ACHN): 37%; growth at 0.01 µM (RPMI-8226): 97%; growth at 10 µM (HCT-15): 66%; growth at 10 µM (NCI-H226): 31%; growth at 1 µM (UACC-62): 89%; growth at 100 µM (DU-145 [5]): 16%; growth at 10 µM (MCF7): 53%; growth at 10 µM (OVCAR-4): 11%; growth at 10 µM (NCI/ADR-RES): 56%; growth at 10 µM (Hs-578T): -11%; growth at 0.01 µM (HT-29 [6]): 104%; growth at 10 µM (NCI-H522): 70%; growth at 1 µM (HOP-92): 74%
2 | CN1CCc2nc3sc(C(N)=O)c(N)c3c(-c3cccs3)c2C1 | 15 | -2 | -54 | 10 | 6 | -28 | -10 | 108 | 10 | 21 | 7 | 11 | 15 | 1 | 30 | 3.91 | 86.9 | > 100 | 9 | 95 | growth at 10 µM (SR): -11%; growth at 10 µM (HT-29 [4]): 7%; growth at 10 µM (HCT-116): 6%; growth at 0.01 µM (RPMI-8226): 108%; growth at 10 µM (HCT-15): 10%; growth at 10 µM (NCI-H226): 11%; growth at 1 µM (UACC-62): 93%; growth at 100 µM (DU-145 [5]): -1%; growth at 10 µM (MCF7): 12%; growth at 10 µM (OVCAR-4): 41%; growth at 10 µM (NCI/ADR-RES): 19%; growth at 10 µM (Hs-578T): 6%; growth at 0.01 µM (HT-29 [6]): 106%; growth at 10 µM (NCI-H522): 9%; growth at 1 µM (HOP-92): 104%
3 | COc1cccc(NC(=O)c2sc3nc4c(cc3c2N)CN(Cc2ccccc2)CC4)c1 | 11 | 27 | 44 | 18 | 24 | 51 | -38 | 77 | 23 | 54 | 30 | 53 | 71 | 28 | 16 | 5.22 | 22.2 | 76.3 | -8 | 101 | growth at 10 µM (SR): 40%; growth at 10 µM (HT-29 [4]): 16%; growth at 10 µM (HCT-116): 23%; growth at 10 µM (ACHN): 14%; growth at 0.01 µM (RPMI-8226): 98%; growth at 10 µM (HCT-15): 30%; growth at 10 µM (NCI-H226): 41%; growth at 1 µM (UACC-62): 58%; growth at 100 µM (DU-145 [5]): -61%; growth at 10 µM (MCF7): 21%; growth at 10 µM (OVCAR-4): 13%; growth at 10 µM (NCI/ADR-RES): 28%; growth at 10 µM (Hs-578T): 5%; growth at 0.01 µM (HT-29 [6]): 104%; growth at 10 µM (NCI-H522): 61%; growth at 1 µM (HOP-92): 64%
4 | Cc1cccc(NC(=O)c2sc3nc4c(cc3c2N)C(=O)CCC4)c1 | 3 | 34 | -21 | 33 | 5 | 13 | 4.87 | 17 | 32 | 20 | 21 | 26 | 37.2 | 57 | 16 | 0.285 | ≥ 100 | ≥ 100 | 19 | 82 | growth at 10 µM (HT-29 [4]): -1%; growth at 10 µM (HCT-116): 20%; growth at 10 µM (ACHN): 25%; growth at 0.01 µM (RPMI-8226): 99%; growth at 10 µM (HCT-15): 18%; growth at 10 µM (NCI-H226): 43%; growth at 1 µM (UACC-62): 29%; growth at 100 µM (DU-145 [5]): -34%; growth at 10 µM (MCF7): 16%; growth at 10 µM (OVCAR-4): 21%; growth at 10 µM (NCI/ADR-RES): 5%; growth at 10 µM (Hs-578T): -7%; growth at 0.01 µM (HT-29 [6]): 97%; growth at 10 µM (NCI-H522): -22%; growth at 1 µM (HOP-92): 50%
